Experimental data as given in ChEMBL document CHEMBL1770119, “Synthesis and SAR of 4-(pyrazol-3-yl)-pyridines as novel c-jun N-terminal kinase inhibitors” (Bioorg Med Chem Lett, 2011).

Columns and labels:
Format in all cases: ADME, organism-based
[1] = Drug level in plasma of C57Bl6 mouse at 10 mg/kg, ip after 2 hrs; set-up: dose 10 mg/kg, route intraperitoneal; details: read-out: Drug uptake
Outline: (§1)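 C57Bl6 mice (n = 3) dosed 10 mg/kg intraperitoneally; blood and brain collected 2 h later. Plasma and brain mixed with acetonitrile (1:5 v:v or w:v); brain broken up by probe sonication. Drug measured by LC-MS/MS against standards in plasma or in blank brain matrix.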

[2] = Drug level in brain of C57Bl6 mouse at 10 mg/kg, ip after 2 hrs; set-up: dose 10 mg/kg, route intraperitoneal; details: read-out: Drug uptake; outline: as §1
[3] = AUC in Sprague-Dawley rat at 2 mg/kg, po; set-up: dose 2 mg/kg, route oral; details: plasma
Outline: (§2)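 Sprague-Dawley rats (n = 3) given 1 mg/kg IV and 2 mg/kg oral gavage. Blood taken into EDTA tubes at 5, 15, 30 min and 1, 2, 4, 6, 8 h; plasma obtained by centrifugation. Plasma proteins precipitated with acetonitrile; drug measured by LC-MS/MS. Parameters derived by noncompartmental analysis.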

Rattus norvegicus = assay: Oral bioavailability in Sprague-Dawley rat at 2 mg/kg; details: in vivo; outline: as §2

concentration at 2 h [1] [µM]	concentration at 2 h [2] [µM]	AUC [3] [µM·h]	F (Rattus norvegicus) [%]	Compound
10.4	5.3	7.1	73	Cc1nc(C)n(-c2ccc(Nc3cc(-c4ccn(C)n4)c(Cl)cn3)cc2)n1
6.6	3.5	45	75	Cn1ccc(-c2cc(Nc3ccc(-n4cnc(N5CCOCC5)n4)cc3)ncc2Cl)n1

Second part, the molecule before the results:

Compound	concentration at 2 h [1] [µM]	concentration at 2 h [2] [µM]	AUC [3] [µM·h]	F (Rattus norvegicus) [%]
Cc1ccc(-c2ncn(-c3ccc(Nc4cc(-c5ccn(C)n5)c(F)cn4)cc3)n2)cn1	9	10.3	10	69
Cn1ccc(-c2cc(Nc3ccc(-n4cnc(-c5ccccn5)n4)cc3)ncc2F)n1	3.3	0.74	14.9	73
Cc1nc(C)n(-c2ccc(Nc3cc(-c4nn(C)cc4-c4ccc(F)cc4)ccn3)cc2)n1	9	1.4	6	51
